Source: PubChem BioAssay
A selection: hits, their analogues and other compounds. The true share with any hit is near 4.8%.
T cruzi inh – blocks replication of Trypanosoma cruzi | T. cruzi beta-gal in NIH3T3, luminescence, 90 h | inhibition, % (test concentration not listed) | AID 1885 | 300,000 compounds, 1.4% hits;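 active means mean inhibition across valid replicates above about 55%, limit read from the data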;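 further: signal also drops with host cell toxicity which is not excluded here; 0% = plate median of DMSO wells and 100% = zero luminescence signal; higher percent means less beta-gal luminescence so fewer parasites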
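System: NIH/3T3 fibroblasts plus reporter T. cruzi. Medium: DMEM plus 2% FBS. Probe or stimulus: 5000 reporter trypomastigotes per well. Compound: single 50 nL compound addition per well in DMSO. Incubation: co-culture of at least 90 h after 3 h attachment. Detection: GalScreen β-gal luminescence, detergent lysis, 60 min. Evaluation: parasite load inhibition, %.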
Efflux pump mplx – inhibitors of Candida antifungal efflux pumps expressed in yeast | S. cerevisiae Candida pump triplex, Nile Red efflux | inhibition, % at 10 µM | 330,000 compounds, 0.44% hits | AID 485275;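 active means plate passing quality check with inhibition over a set limit, or well fluorescence over plate mean plus 4 SD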;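 further: Nile Red retained in pooled yeast measured as flow cytometry median fluorescence; 0% = buffer negative control and 100% = Enniatin B positive control; higher means more Nile Red kept so more efflux inhibition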
WT yeast gro inh – growth inhibition of WT yeast, mitochondrial fusion screen; mitochondrial fusion phenotypic screen, WT strain; inhibition, % at 10 µM; 190,000 compounds, 2.1% hits; AID 1362; in the data active means inhibition above about 58%; tested in S. cerevisiae
CSC inhib – cancer stem cell inhibition. cancer stem cell-like cells viability, luminescence. inhibition, % at 7.5 µM. 300,000 compounds, 1.1% hits. AID 2717; in the data active means inhibition above about 75%; tested in HMLE shEcad cells
Mot1-301 SUMO – SUMOylation pathway inhibition by Mot1-301 growth rescue | S. cerevisiae Mot1-301 growth rescue, ATP luminescence, 38.5C; percent above DMSO median, 100 means doubled | growth rescue, % at 18.8 µM | 320,000 compounds, 1% hits | AID 2716;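 active means every valid replicate shows activation above 250% relative to neutral control wells; inactive means the rest, any valid replicate at or below 250%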;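 further: OY570 slx delta 5 strain wells were the positive control but not used for scaling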
Beta cell apopt – blocks beta cell apoptosis | INS-1E cytokine-induced death, ATP luminescence, 48 h; percent of positive-control rescue, neutral wells zero | protection from apoptosis, % (concentration not given with the values) | 300,000 compounds, 0.8% hits;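 active means Every replicate reaches about 75%, or at least half do and their mean reaches it too, limit read from the data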;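 further: 0% = cytokine-treated negative control wells and 100% = positive control rescue; higher means more ATP so stronger rescue from cytokine killing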
An asterisk follows results filed as active; ? = inconclusive; nt = no result given.

SMILES | T cruzi inh | Efflux pump mplx | WT yeast gro inh | CSC inhib | Mot1-301 SUMO | Beta cell apopt
CN(C)CCCn1c(=O)n(Cc2ccco2)c(=O)c2c3c(sc21)CCCCC3 | 52.0 | 0.1 | nt | -16.0 | -3.6 | 3.5
CCc1ccc(C(C)NC(=O)COC(=O)c2ccc(-n3cnnn3)cc2)cc1 (configuration not stated) | nt | -0.2 | nt | 3.8 | -10.8 | -0.7
O=C1CSc2ccc(C(=O)Nc3cccc(S(=O)(=O)Nc4ccc(Br)cc4)c3)cc2N1 | -43.8 | 0.1 | -2.0 | 87.3* | -16.8 | 41.4
FC(F)(F)c1nnc2c(Sc3ccccc3)nc3ccc(Cl)cc3n12 | ? | -0.1 | -18.8 | -0.1 | 2.4 | 96.1*
Cc1cc(OCCCn2ccnc2)ccc1C(C)C | 73.9* | 0.2 | 56.2 | 44.4 | -6.0 | -1.2
CCC(C)C(NC(=O)CCC(=O)OCC(=O)[C@@]1(O)CCC2[C@@H]3CCC4=CC(=O)C=C[C@]4(C)C3[C@@H](O)C[C@@]21C)C(=O)O (some centres not stated) | -2.3 | 0.0 | nt | -5.8 | 15.6 | 6.2
COc1ccc(CNC(=O)/C=C/c2ccco2)cc1OC | 2.9 | -0.1 | 1.7 | -8.9 | 23.4 | -2.2
CCN(CC)c1ccc(CNc2nc3ccccc3n2CCN2CCCCC2)cc1 | 59.9* | -0.1 | 55.9 | 78.3* | 44.7 | 87.8*
CC(C)(C)c1ccc(S(=O)(=O)N2CCC(c3nc4ccc(Cl)cc4[nH]3)CC2)cc1 | 55.4* | 0.0 | 69.0* | 18.9 | -30.5 | nt
O=[N+]([O-])c1ccc(Cl)c(NC(=S)N2CCCC2)c1 | -1.8 | 0.2 | nt | -14.5 | -16.4 | -0.3
CCOc1ccc(C(=O)/C=C/c2cn(CN3CCN(C)CC3)c3ccccc23)cc1 | nt | 0.3 | 28.5 | 99.9* | 76.0 | -1.4
COc1cc(CN2CCC(C(=O)N3CCN(c4ccccc4F)CC3)CC2)cc(OC)c1O | 1.5 | -0.1 | -2.7 | nt | -16.2 | -1.9
CSc1nc(N)nc(C2CC2)n1 | nt | 0.1 | nt | -29.7 | -15.0 | -4.4
COc1cccc(-c2nnc3sc(-c4ccccc4)nn23)c1 | 10.9 | 0.0 | 3.1 | 6.3 | 73.6 | 5.2
FC(F)(F)c1cc(-c2ccc(Cl)cc2)nc(NCc2cccnc2)n1 | 70.1* | -0.1 | 10.1 | 77.0* | 35.8 | 5.9
Cc1cc(C)nc(/N=C(\N)Nc2ccc(S(=O)(=O)Nc3nccc(C)n3)cc2)n1 | 2.1 | 0.5 | -0.5 | -8.3 | 536.2 | nt
CC(C)CN(C(=O)COC(=O)C12CC3CC(CC(Cl)(C3)C1)C2)c1c(N)n(Cc2ccccc2)c(=O)[nH]c1=O | 5.7 | 0.0 | nt | -16.4 | -1.2 | 80.9*
COc1cccc(N2C(C(C)=O)=NN(c3ccccc3)C2c2ccc(N3CCOCC3)cc2)c1 (configuration not stated) | 76.6* | -0.2 | 12.8 | 7.4 | -3.0 | 3.7
Cc1ccc(Cl)cc1N1CCN(CC(=O)NC2CCCc3ccccc32)CC1 (configuration not stated) | 20.1 | 0.1 | 74.1* | 78.5* | 2.0 | -3.2
OC(CCc1cccc(Cl)c1)c1cccs1 (configuration not stated) | 14.2 | 0.1 | nt | -3.9 | -20.8 | -0.8
CCN1CCN(Cc2ccc(NC(=O)c3cc(NC(=O)c4cc(-c5ccc(OC)cc5)n[nH]4)cc(OC)c3)cc2C(F)(F)F)CC1 | 44.7 | 0.1 | nt | ? | -21.5 | 9.7
N#Cc1c(N)nc2c(c1-c1cccc(O)c1)CCCCCC2 | -1.5 | 0.0 | 3.4 | 81.8* | 6.0 | -3.0
COc1ccc(CNc2cccc3[nH]c(C(F)(F)F)nc23)cc1 | 29.4 | -0.2 | nt | 14.1 | -0.6 | nt
COC(=O)N/N=C/c1ccc(-c2ccccc2Cl)o1 | 22.6 | 0.3 | nt | 2.8 | 174.5 | 6.3
COc1cc(C(O)c2nc3ccccc3s2)cc(OC)c1OC (configuration not stated) | 9.5 | 0.3 | nt | -2.8 | 4.0 | 23.9
SMILES | T cruzi inh | Efflux pump mplx | WT yeast gro inh | CSC inhib | Mot1-301 SUMO | Beta cell apopt
CC1CC(C)CN(C2CCCCC2NS(=O)(=O)c2ccc(Cl)cc2)C1 (configuration not stated) | 12.7 | -0.4 | nt | -1.6 | -12.7 | 7.2
C=CC[n+]1c(-c2ccc(C)cc2)csc1Nc1c(C)n(C)n(-c2ccccc2)c1=O | 65.5* | -0.1 | 16.7 | 5.3 | -2.5 | nt
Cc1ccc(S(=O)(=O)NCCNS(=O)(=O)c2ccc(C)cc2)cc1 | 2.0 | -0.1 | nt | -1.6 | 112.3 | -5.7
CCN(CC)c1ccc(N)cc1 | nt | 0.0 | nt | 23.4 | 23.3 | 108.4*
Cc1ccc(C(=O)NNC(=O)c2ccccc2)cc1S(=O)(=O)N1CCCCC1 | nt | -0.1 | nt | -8.4 | -7.5 | -9.3
COc1cnc(-c2ccccn2)nc1Oc1ccccc1Cl | -7.3 | 0.0 | 60.6* | -13.8 | -8.0 | 11.3
CC(=O)N=c1sc(C(C)(C)C)c(C)n1C | 4.5 | -0.1 | -17.3 | nt | nt | -2.8
N#Cc1ccc(CSc2nnc(-c3ccncc3)n2CCc2ccccc2)cc1 | 64.6* | -0.1 | 7.1 | 12.4 | -5.1 | nt
